Assay results as given in ChEMBL document CHEMBL4602702, “Red-Emitting Dibenzodiazepinone Derivatives as Fluorescent Dualsteric Probes for the Muscarinic Acetylcholine M2 Receptor” (J Med Chem, 2020).
Values belong to the compound of their own block, whether it stands above or below them.

How the values were obtained:
[1] = biological target: T1, Muscarinic acetylcholine receptor M2 (Homo sapiens) (UniProt P08172); test: Binding affinity to human muscarinic M2 receptor expressed in CHO-K9 cells assessed as dissociation rate constant at 22 +/- 1 degree C preincubated for 180 mins followed by atropine addition by flow cytometric saturation binding study; assay type: cell-based
T1 sequence (whole entry): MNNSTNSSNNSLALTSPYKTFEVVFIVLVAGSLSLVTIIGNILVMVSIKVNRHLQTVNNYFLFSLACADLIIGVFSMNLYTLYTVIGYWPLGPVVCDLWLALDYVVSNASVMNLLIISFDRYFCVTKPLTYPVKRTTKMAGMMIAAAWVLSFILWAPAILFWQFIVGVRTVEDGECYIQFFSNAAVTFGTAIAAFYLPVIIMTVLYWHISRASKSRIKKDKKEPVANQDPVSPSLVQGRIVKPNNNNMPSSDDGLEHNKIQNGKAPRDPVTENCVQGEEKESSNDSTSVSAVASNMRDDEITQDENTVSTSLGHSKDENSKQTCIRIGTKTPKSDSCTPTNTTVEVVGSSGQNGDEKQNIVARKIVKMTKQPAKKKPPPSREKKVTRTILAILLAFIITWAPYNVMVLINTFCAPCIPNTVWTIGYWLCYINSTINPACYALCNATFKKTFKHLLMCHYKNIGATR
How it was run: (§1)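 Dissociation followed by flow cytometry at 22 °C over 9 h. koff from three-parameter incomplete monophasic decline fit; three or four experiments in duplicate.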

[2] = biological target: T2, Muscarinic acetylcholine receptor M4 (Homo sapiens, UniProt P08173); test: Binding affinity to human muscarinic M4 receptor expressed in […] cells incubated in dark at 22 degree C for 2 hrs by FACSCalibur flow cytometric saturation binding study; assay type: cell-based
T2 sequence (P08173 whole entry): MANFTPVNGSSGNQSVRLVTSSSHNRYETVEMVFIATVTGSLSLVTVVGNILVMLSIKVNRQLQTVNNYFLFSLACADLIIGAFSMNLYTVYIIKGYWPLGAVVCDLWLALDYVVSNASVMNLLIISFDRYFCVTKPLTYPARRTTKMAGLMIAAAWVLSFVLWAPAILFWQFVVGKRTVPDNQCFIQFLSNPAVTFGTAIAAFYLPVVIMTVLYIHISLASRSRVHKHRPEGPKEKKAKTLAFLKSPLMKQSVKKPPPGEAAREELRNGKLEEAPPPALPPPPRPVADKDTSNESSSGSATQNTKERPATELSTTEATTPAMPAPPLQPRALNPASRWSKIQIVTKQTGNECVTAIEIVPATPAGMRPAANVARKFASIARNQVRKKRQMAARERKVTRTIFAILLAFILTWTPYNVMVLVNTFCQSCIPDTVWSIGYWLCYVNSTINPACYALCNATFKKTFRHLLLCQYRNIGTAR

[3] = biological target: T3, Muscarinic acetylcholine receptor M2 (Homo sapiens, UniProt P08172); test: Binding affinity to human muscarinic M2 receptor expressed in […] cells at 22 +/- 1 degree C preincubated for 180 mins followed by atropine addition by flow cytometric kinetic binding study
T3 sequence (P08172 whole entry): T1 sequence (whole entry)

[4] = biological target: T3, Muscarinic acetylcholine receptor M2; test: Binding affinity to human muscarinic M2 receptor expressed in […] cells at 22 +/- 1 degree C preincubated for 120 mins followed by atropine addition by flow cytometric saturation binding study; assay type: cell-based
[5] = biological target: T1, Muscarinic acetylcholine receptor M2 (Homo sapiens); test: Binding affinity to human muscarinic M2 receptor expressed in CHO-K9 cells assessed as dissociation rate constant at 22 +/- 1 degree C preincubated for 110 mins followed by atropine addition by flow cytometric saturation binding study; assay type: cell-based; how it was run: as §1

- K [1]: 0.0045 min⁻¹
- Kd [2]: 9.55 nM
- Kd [3]: 0.48 nM
Compound: CC1(C)C(/C=C/C=C/C=C2/N(CCCCCC(=O)NCCN3CCN(CCCCC4CCN(CC(=O)N5c6ccccc6NC(=O)c6ccccc65)CC4)CC3)c3ccc(S(=O)(=O)O)cc3C2(C)C)=[N+](CCCCS(=O)(=O)[O-])c2ccccc21.O=C(O)C(F)(F)F.O=C(O)C(F)(F)F

- Kd [4]: 1.9 nM
Compound: CC1(C)C(/C=C/C=C/C=C2/N(CCCCCC(=O)NCCNC(=O)CCc3cn(CCCCC4CCN(CC(=O)N5c6ccccc6NC(=O)c6ccccc65)CC4)cn3)c3ccc(S(=O)(=O)O)cc3C2(C)C)=[N+](CCCCS(=O)(=O)[O-])c2ccccc21.O=C(O)C(F)(F)F

- K [5]: 0.0031 min⁻¹
Compound: CC1(C)C(/C=C/C=C/C=C2/N(CCCCCC(=O)NCc3cc(C(=O)NCCNC(=O)CCc4cn(CCCCC5CCN(CC(=O)N6c7ccccc7NC(=O)c7ccccc76)CC5)cn4)cc(C(=O)NCCNC(=O)CCc4cn(CCCCC5CCN(CC(=O)N6c7ccccc7NC(=O)c7ccccc76)CC5)cn4)c3)c3ccc(S(=O)(=O)O)cc3C2(C)C)=[N+](CCCCS(=O)(=O)[O-])c2ccccc21.O=C(O)C(F)(F)F.O=C(O)C(F)(F)F.O=C(O)C(F)(F)F
